Source: PubChem BioAssay
Sampled rows, rich in hits. Any-hit rate of the full collection: about 1.6%.
ADAM10 inh = inhibits human ADAM10. 0.62% of 370,000 active. recombinant ADAM10, EDANS/DABCYL FRET peptide cleavage, 3 h. inhibition, % at 7 µM. O14672;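 active means inhibition above a per-campaign cutoff equal to the mean of compounds falling between control-based bounds plus 3 SD, cut at about 20% in these data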
MT1-MMP act inh = blocks activation of human MT1-MMP; 0.061% of 360,000 active; P50281; HT1080 RFP-PRO-GFP cells, GFP/RFP ratio fluorescence, overnight; percent of plate control window, DMSO zero; AID 651647; GFP/RFP ratio change, % at 20 µM;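 active means GFP/RFP ratio change of at least 30% with cell ATP level not reduced by more than half and red fluorescence within 50% of control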
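Assay system: HT1080 RFP-PRO-GFP cells | Dosing: 20 µM single dose, 1% DMSO | Incubation: Cells overnight before dosing, compound overnight, 37 °C, 5% CO2 | Evaluation: GFP/RFP fluorescence ratio | Control set: DMSO-only wells and HT1080 RFP-L50D-GFP cell wells as references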
ADAM17 inh = ADAM17 inhibition, QFRET primary screen | inhibition, % at 6.95 µM | 0.83% of 370,000 active | P78536 | recombinant ADAM17, EDANS/DABCYL FRET peptide cleavage | AID 720648;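 active means inhibition above the mean of compounds lying between control limits plus 3 SD, set per campaign, cut at about 8.5% in these data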
DDE Tn7 FP inh = DD(E)-Tn7 binding inhibition, primary FP screen; FP displacement of FITC-Tn7 peptide from fibrin DD(E); 0% = median of compound wells per plate; inhibition, % at 8.3 µM; 0.13% of 370,000 active;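 active means inhibition above the mean of compounds falling within the control limits plus 3 SD of them, cut at about 14% in these data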
Target sequence (P02675 whole entry, looked up): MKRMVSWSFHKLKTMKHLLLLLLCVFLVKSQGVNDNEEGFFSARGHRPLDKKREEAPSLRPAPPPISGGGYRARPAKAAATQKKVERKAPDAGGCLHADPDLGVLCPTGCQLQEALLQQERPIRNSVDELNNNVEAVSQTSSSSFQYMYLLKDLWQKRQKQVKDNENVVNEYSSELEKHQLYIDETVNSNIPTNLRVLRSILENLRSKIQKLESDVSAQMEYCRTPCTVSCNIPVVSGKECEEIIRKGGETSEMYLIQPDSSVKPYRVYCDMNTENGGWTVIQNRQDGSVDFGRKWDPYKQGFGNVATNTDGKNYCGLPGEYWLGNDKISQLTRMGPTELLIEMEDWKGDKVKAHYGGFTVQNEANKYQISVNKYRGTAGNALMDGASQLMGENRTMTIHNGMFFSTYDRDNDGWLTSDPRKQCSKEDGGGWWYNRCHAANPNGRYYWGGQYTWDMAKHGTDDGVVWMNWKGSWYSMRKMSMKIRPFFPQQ
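Assay system: Human fibrin DD(E) protein | Medium: Tris buffer with calcium and detergent, pH 7.8 | Reagent: 0.1 µM fluorescent Tn7 | Compound dosing: Single point at 8.3 µM | Times: 10 min preincubation, 3 h with tracer, room temperature | Detection: Fluorescence polarization of the labelled Tn7 tracer | Controls: Aha-Tn7 high control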
DDE Tn6 FP inh = DD(E)-Tn6 binding inhibition, primary FP screen | P02675 | Fibrin DD(E) TRITC-Tn6 fluorescence polarization displacement | inhibition, % at 8.3 µM | 0.21% of 370,000 active | AID 720509;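 active means inhibition above a per-campaign cutoff: mean of compounds within control limits plus 3 SD, cut at about 15% in these data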
ADAM10 confirm = confirmation of inhibitors of human ADAM10. inhibition, % at 6.95 µM. 1% of 2,100 active. AID 743208. shares compounds with ADAM10 inh. ADAM10 QFRET peptide cleavage, EDANS fluorescence;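 active means inhibition above about 20% chosen separately for each screening run, limit read from the data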
ADAM17 counter = counter-screen for ADAM10 exosite inhibitors: inhibitors of human ADAM17; inhibition, % at 6.95 µM; shares compounds with ADAM10 inh; AID 743214; 0.5% of 2,100 active; ADAM17 QFRET peptide cleavage, EDANS fluorescence;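 active means mean triplicate inhibition above the solvent-only control wells' mean plus 3 SD, cut at about 12% in these data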
ADAM10 counter = inhibits human ADAM10 in ADAM17 exosite counter-screen. shares compounds with ADAM17 inh. recombinant ADAM10, EDANS/DABCYL FRET peptide cleavage, 3 h. inhibition, % at 6.95 µM. 47% of 2,900 active. AID 743256;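 active means mean inhibition over the triplicate runs exceeds the activity threshold set in the earlier primary screen, cut at about 20% in these data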
ADAM17 confirm = human ADAM17 inhibition, confirmation; recombinant ADAM17, EDANS/DABCYL QFRET peptide cleavage; 65% of 2,900 active; inhibition, % at 6.95 µM; shares compounds with ADAM17 inh;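 active means mean inhibition across replicates above the hit cutoff set in the primary screen, cut at about 8.5% in these data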
Large screens that a line does not name were inactive (follow-up assays come after a bar, where shown).

CCN(CC)S(=O)(=O)c1ccc(N2CCOCC2)c(NS(=O)(=O)c2cc(C(C)(C)C)ccc2C)c1	ADAM10 inh 36, ADAM17 inh 17 | ADAM10 confirm inactive | ADAM17 counter inactive | ADAM10 counter 31 | ADAM17 confirm 15
COC(=O)[C@H](CC(C)C)N(CCc1cn(CC2CCCCC2)nn1)S(=O)(=O)c1ccc(F)cc1Br	none (no result: MT1-MMP act inh)
O=C(Nc1ccc(F)c(Cl)c1)c1cc(C2CCCN(S(=O)(=O)c3cccc4cccnc34)C2)on1 (configuration not stated)	ADAM10 inh 25, ADAM17 inh 12 | ADAM10 confirm inactive | ADAM17 counter inactive | ADAM10 counter 25 | ADAM17 confirm 13
Cc1ccc(S(=O)(=O)N(CC(=O)Nc2ccc(Cl)c([N+](=O)[O-])c2)C2CCCCC2)cc1	ADAM10 inh 25, ADAM17 inh 14 | ADAM10 confirm inactive | ADAM17 counter inactive | ADAM10 counter 25 | ADAM17 confirm 14
CC(C)c1ccc(OC[C@@H](O)CN2CCC(C(O)(c3ccccc3)c3ccccc3)CC2)cc1	none (no result: MT1-MMP act inh)
Cc1ccc(NC(=O)CN(Cc2ccco2)Cc2ccccc2O)cc1C	ADAM10 inh 28, ADAM17 inh 14 | ADAM10 confirm inactive | ADAM17 counter inactive | ADAM10 counter 30 | ADAM17 confirm 14
CC12C=CC(C)(C3C(=O)NC(=O)C31)C1C3C(=O)NC(=O)C3C12 (configuration not stated)	none (no result: MT1-MMP act inh)
CCOC(=O)C1=CCN(S(=O)(=O)c2ccccc2Cl)C1c1ccc(Cl)c(Cl)c1 (configuration not stated)	ADAM10 inh 21, ADAM17 inh 15 | ADAM10 confirm inactive | ADAM17 counter inactive | ADAM10 counter inactive | ADAM17 confirm inactive
CC(C)(C)OC(=O)N1CCC2CCN(S(=O)(=O)c3ccccc3)CC21 (configuration not stated)	none (no result: MT1-MMP act inh)
c1nc(NC[C@@H]2CCCO2)c2cc(-c3ccc4c(c3)OCO4)ccc2n1	none (no result: MT1-MMP act inh)
Cc1ccc(NC(=O)COC(=O)CC2CC3CCC2C3)cc1S(=O)(=O)N1CCOCC1 (configuration not stated)	ADAM10 inh 23, ADAM17 inh 12 | ADAM10 confirm inactive | ADAM17 counter inactive | ADAM10 counter inactive | ADAM17 confirm inactive
O=C(OCc1cn(Cc2ccccc2Cl)nn1)N1CCOCC1	none (no result: MT1-MMP act inh)
Cc1cccc(OCCC(=O)OCC(=O)N2c3ccccc3NC(=O)C2(C)C)c1	none
C=CC[C@@H](CC(=O)N(CCO)Cc1ccccc1)C(=O)N[C@@H](COC(=O)[C@@H](CC=C)CC(=O)OC(C)(C)C)Cc1c[nH]c2ccccc12	ADAM10 inh 45, ADAM17 inh 22 | ADAM10 confirm inactive | ADAM17 counter inactive | ADAM10 counter 41 | ADAM17 confirm 21
COC(=O)CN1C(c2cccc(Cl)c2)=Nc2ccc(Cl)cc2C1c1ccccc1 (configuration not stated)	ADAM10 inh 21, ADAM17 inh 16 | ADAM10 confirm inactive | ADAM17 counter inactive | ADAM10 counter inactive | ADAM17 confirm 8.8
N#Cc1cc2ccccc2nc1SCC(=O)Nc1ccc(S(=O)(=O)N2CCCC2)cc1	ADAM10 inh 29, ADAM17 inh 12 | ADAM10 confirm inactive | ADAM17 counter inactive | ADAM10 counter inactive | ADAM17 confirm inactive
CC(C)(C)c1ccc(-c2nnc3n2N=C(c2ccc4ccccc4c2)CS3)cc1	none (no result: MT1-MMP act inh)
COc1ccc(C=C(c2nc3ccccc3s2)c2nc3ccccc3s2)cc1O	ADAM10 inh 20, ADAM17 inh 8.6 | ADAM10 confirm inactive | ADAM17 counter inactive | ADAM10 counter 25 | ADAM17 confirm 14
Cc1nn(Cc2ccccc2)c(C)c1/C=N/NC(=O)CNc1cccc(C(F)(F)F)c1	ADAM10 inh 21, ADAM17 inh 11 | ADAM10 confirm inactive | ADAM17 counter inactive | ADAM10 counter inactive | ADAM17 confirm 10
COc1ccc(NC(=O)c2oc3ccccc3c2NC(=O)C2CC2)cc1	none
O=S(=O)(CS(=O)(=O)c1ccccc1Br)c1ccccc1Br	none (no result: MT1-MMP act inh)
CCC(C(=O)O/N=C(\N)c1ccccc1)c1ccccc1 (configuration not stated)	none
Cc1ccc(CN(C)C[C@H]2OCc3cnnn3CCCC(=O)N([C@H](C)CO)C[C@@H]2C)cc1	none (no result: MT1-MMP act inh)
C=CC[C@@H](CC(=O)N[C@@H](CO)Cc1ccccc1)C(=O)N[C@H](COC(=O)[C@@H](CC=C)CC(=O)OC(C)(C)C)Cc1c[nH]c2ccccc12	ADAM10 inh 26, ADAM17 inh 8.7 | ADAM10 confirm inactive | ADAM17 counter inactive | ADAM10 counter 39 | ADAM17 confirm 18
O=S(=O)(c1c(F)cccc1F)N(CCc1ccc(F)cc1)C[C@@H](O)COCc1ccccc1	ADAM10 inh 27, ADAM17 inh 15 | ADAM10 confirm inactive | ADAM17 counter inactive | ADAM10 counter 39 | ADAM17 confirm 19
COc1ccc(N/N=C(/C(N)=O)C2=NC(C)(C)Cc3ccccc32)cc1	ADAM10 inh 28, ADAM17 inh 14 | ADAM10 confirm inactive | ADAM17 counter inactive | ADAM10 counter inactive | ADAM17 confirm inactive
O=C1N[C@@H](Cc2c[nH]c3ccccc23)COC(=O)[C@@H](Cc2ccc(F)cc2)C/C=C\C[C@H]1CC(=O)N(CCO)Cc1ccccc1	ADAM10 inh 24, ADAM17 inh 9.7 | ADAM10 confirm inactive | ADAM17 counter inactive | ADAM10 counter 30 | ADAM17 confirm 15
Cc1ccc(NC(=O)COC(=O)/C=C/c2cccc(Cl)c2)cc1S(=O)(=O)N1CCOCC1	ADAM10 inh 29, ADAM17 inh 9.5 | ADAM10 confirm inactive | ADAM17 counter inactive | ADAM10 counter 26 | ADAM17 confirm 15
CCCOc1ccc(NC(=O)CC2C(=O)N(Cc3ccccc3)C(=S)N2Cc2cccs2)cc1 (configuration not stated)	ADAM10 inh 26, ADAM17 inh 13 | ADAM10 confirm inactive | ADAM17 counter inactive | ADAM10 counter 30 | ADAM17 confirm 16
